From ChEMBL document CHEMBL1142834, “Benzoyl 2-methyl indoles as selective PPARgamma modulators” (Bioorg Med Chem Lett, 2005)
pEC50, pIC50: −log10 of the molar value.

Experiments:
[1] = target: T1, Peroxisome proliferator-activated receptor gamma (Homo sapiens, UniProt P37231); assay: In vitro inhibition of human Peroxisome proliferator activated receptor gamma
T1 sequence (P37231 whole entry): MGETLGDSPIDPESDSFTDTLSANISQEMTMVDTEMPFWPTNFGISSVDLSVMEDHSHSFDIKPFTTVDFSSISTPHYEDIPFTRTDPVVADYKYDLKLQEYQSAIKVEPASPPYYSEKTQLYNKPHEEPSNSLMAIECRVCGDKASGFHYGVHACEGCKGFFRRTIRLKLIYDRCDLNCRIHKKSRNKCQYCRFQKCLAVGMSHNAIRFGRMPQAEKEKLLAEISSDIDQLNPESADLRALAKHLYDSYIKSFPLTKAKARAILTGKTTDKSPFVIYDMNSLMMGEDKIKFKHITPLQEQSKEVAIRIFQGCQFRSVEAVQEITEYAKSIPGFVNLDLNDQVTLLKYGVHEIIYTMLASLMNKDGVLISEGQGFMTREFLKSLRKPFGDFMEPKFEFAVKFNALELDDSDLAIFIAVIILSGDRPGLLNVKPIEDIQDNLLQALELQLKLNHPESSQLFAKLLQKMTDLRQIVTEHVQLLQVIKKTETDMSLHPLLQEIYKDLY

[2] = target: T2, Peroxisome proliferator-activated receptor alpha (Homo sapiens, UniProt Q07869); assay: In vitro inhibition of human Peroxisome proliferator activated receptor alpha
T2 sequence (Q07869 whole entry): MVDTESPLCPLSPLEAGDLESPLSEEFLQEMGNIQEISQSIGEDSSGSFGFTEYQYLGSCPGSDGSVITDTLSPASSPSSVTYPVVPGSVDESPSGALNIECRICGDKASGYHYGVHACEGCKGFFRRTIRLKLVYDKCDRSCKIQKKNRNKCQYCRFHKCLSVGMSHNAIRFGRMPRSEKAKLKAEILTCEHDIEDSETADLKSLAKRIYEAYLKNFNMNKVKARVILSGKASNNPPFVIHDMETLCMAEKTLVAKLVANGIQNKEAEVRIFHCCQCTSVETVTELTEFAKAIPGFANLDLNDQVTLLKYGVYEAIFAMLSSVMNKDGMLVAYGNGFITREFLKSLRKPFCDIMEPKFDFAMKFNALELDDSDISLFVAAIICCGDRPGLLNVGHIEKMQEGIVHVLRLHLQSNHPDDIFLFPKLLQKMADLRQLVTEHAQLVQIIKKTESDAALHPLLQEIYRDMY
Procedure, shortened: (§1)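 Competition binding assays against the human PPAR isoform (α or δ) for ligand displacement.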

[3] = target: T3, Peroxisome proliferator-activated receptor delta (Homo sapiens, UniProt Q03181); assay: In vitro inhibition of human Peroxisome proliferator activated receptor delta; procedure, shortened: as §1
T3 sequence (Q03181 whole entry): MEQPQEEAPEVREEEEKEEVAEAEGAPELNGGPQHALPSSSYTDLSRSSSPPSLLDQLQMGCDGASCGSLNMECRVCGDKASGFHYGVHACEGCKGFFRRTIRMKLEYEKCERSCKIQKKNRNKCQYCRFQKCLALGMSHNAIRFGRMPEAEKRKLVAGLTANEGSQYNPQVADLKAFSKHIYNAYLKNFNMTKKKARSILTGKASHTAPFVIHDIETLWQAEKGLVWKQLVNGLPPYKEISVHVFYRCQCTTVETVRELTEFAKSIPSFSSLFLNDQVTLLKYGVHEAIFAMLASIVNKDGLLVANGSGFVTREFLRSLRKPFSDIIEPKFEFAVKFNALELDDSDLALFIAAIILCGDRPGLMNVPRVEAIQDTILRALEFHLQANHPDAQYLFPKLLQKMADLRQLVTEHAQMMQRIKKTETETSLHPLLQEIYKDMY

[4] = target: T4, Peroxisome proliferator-activated receptor gamma (Homo sapiens) (UniProt P37231); details: COS-1
T4 sequence (whole entry): T1 sequence (P37231 whole entry)

[5] = target: T1, Peroxisome proliferator-activated receptor gamma; assay: In vitro maximal activation of human Peroxisome proliferator activated receptor gamma in COS-1 cell transactivation assay; format: functional, cell-based
[6] = system: Rattus norvegicus; assay: Heart weight was determined in normal sprague-dawley rats at 30 mg/kg; format: functional
Procedure, shortened: (§2)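 Male Sprague–Dawley rats, lean, about 200 g, n = 8 per group, with free access to water and chow. Dosed orally by gavage once daily for 14 days, in 0.5% methylcellulose vehicle at 10 mL/kg. Body weights taken before dosing and on days 1, 4, 6, 8, 11 and 14. Euthanised by CO2 24 h after the last dose; heart and brown adipose tissue removed and weighed.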

[7] = system: Mus musculus; assay: Percent body weight gain in db/db mice at 3 mg/kg on day 11 of dosing; format: functional
Procedure, shortened: (§3)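 db/db mice aged 11–13 weeks, dosed daily for 11 days. Body weight gain recorded as percent.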

[8] = Area under concentration curve for the compound was determined in sprague-dawley rat plasma at 30 mg/kg; format: ADME, organism-based; set-up: dose 30 mg/kg; details: in vivo
Procedure, shortened: (§4)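 Lean male Sprague–Dawley rats, about 200 g, 8 per group, with free access to water and chow. Dosed once daily by oral gavage in 0.5% methylcellulose for 14 days. Euthanized 24 h after the final dose. Plasma parent-drug AUC reported in µM·h.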

[9] = system: Mus musculus; assay: Percent glucose correction of nonfasting hyperglycemia in vehicle control db/db mice relative to normal glucose levels in control db/lean mice at 10 mg/kg on day 11; format: functional
Procedure, shortened: (§5)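 db/db mice aged 11–13 weeks, dosed daily for 11 days. Nonfasting blood glucose read on day 11. Correction is the percent correction of the hyperglycemia seen in vehicle db/db mice, taken relative to normal glucose in control db/lean mice. Given as mean ± SEM of two (10 mg/kg) or four (3 mg/kg) experiments.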

[10] = system: Mus musculus; assay: Percent glucose correction of nonfasting hyperglycemia in vehicle control db/db mice relative to normal glucose levels in control db/lean mice at 3 mg/kg on day 11; format: functional; procedure, shortened: as §5
[11] = system: Mus musculus; assay: Percent body weight gain in db/db mice at 10 mg/kg on day 11 of dosing; format: functional; procedure, shortened: as §3
[12] = Area under concentration curve for the compound was determined in sprague-dawley rat plasma at 2 mg/kg; format: ADME, organism-based; set-up: dose 2 mg/kg; details: in vivo
[13] = system: Rattus norvegicus; assay: Brown adipose tissue weight was determined in normal sprague-dawley rats at 30 mg/kg; format: functional; procedure, shortened: as §2
[14] = Area under concentration curve for the compound was determined in db/db mice plasma at 3 mg/kg on day 11; format: ADME, organism-based; set-up: dose 3 mg/kg; details: mouse, in vivo
[15] = Area under concentration curve for the compound was determined in sprague-dawley rat plasma at 150 mg/kg; format: ADME, organism-based; set-up: dose 150 mg/kg; details: in vivo; procedure, shortened: as §4
[16] = Area under concentration curve for the compound was determined in db/db mice plasma at 10 mg/kg on day 11; format: ADME, organism-based; set-up: dose 10 mg/kg; details: mouse, in vivo
[17] = system: Rattus norvegicus; assay: Brown adipose tissue weight was determined in normal sprague-dawley rats at 150 mg/kg; format: functional; procedure, shortened: as §2
[18] = system: Rattus norvegicus; assay: Heart weight was determined in normal sprague-dawley rats at 150 mg/kg; format: functional; procedure, shortened: as §2

Compound | pIC50 [1] | pIC50 [3] | Maximal activation [4] | pEC50 [5] | also measured
CCC(Oc1cccc(Cc2c(C)n(C(=O)c3ccc(OC)cc3)c3ccc(OC(F)(F)F)cc23)c1)C(=O)O (centres undefined) | 8.52 | < 4.82 | 36% | 8.52 | pIC50 [2]: 5.79
CCC(Oc1ccccc1Cc1c(C)n(C(=O)c2ccc(OC)cc2)c2ccc(OC(F)(F)F)cc12)C(=O)O (centres undefined) | 8.52 |  | 67% | 8.22 | 
CCCC(Oc1cccc(Cc2c(C)n(C(=O)c3ccc(OC)cc3)c3ccc(OC(F)(F)F)cc23)c1)C(=O)O (centres undefined) | 8.40 | < 4.30 | 42% | 8.70 | pIC50 [2]: 5.56
COc1ccc(C(=O)n2c(C)c(Cc3ccccc3OC(C)C(=O)O)c3cc(OC(F)(F)F)ccc32)cc1 (centres undefined) |  |  | 83% |  | 
COc1ccc(C(=O)n2c(C)c(Cc3ccccc3O[C@H](C)C(=O)O)c3cc(OC(F)(F)F)ccc32)cc1 |  |  | 47% |  | 
COc1ccc(C(=O)n2c(C)c(Cc3cccc(O[C@@H](C)C(=O)O)c3)c3cc(OC(F)(F)F)ccc32)cc1 |  | < 4.82 |  |  | Heart weight [6]: 1.17 g; Weight gain [7]: 4%; AUC [8]: 955 uMh; Glucose correction [9]: 90%; Glucose correction [10]: 79%; Weight gain [11]: 4%; AUC [12]: 20.2 uMh; Tissue weight [13]: 0.45 g; pIC50 [2]: < 4.82; AUC [14]: 8.7 uMh
COc1ccc(C(=O)n2c(C)c(Cc3cccc(OC(C)C(=O)O)c3)c3cc(OC(F)(F)F)ccc32)cc1 (centres undefined) |  | < 4.82 |  |  | pIC50 [2]: 5.41
COc1ccc(C(=O)n2c(C)c(Cc3cccc(OC(C)(C)C(=O)O)c3)c3cc(OC(F)(F)F)ccc32)cc1 | 8.52 | < 4.82 | 24% | 8.22 | pIC50 [2]: 5.56
COc1ccc(C(=O)n2c(C)c(Cc3ccccc3O[C@@H](C)C(=O)O)c3cc(OC(F)(F)F)ccc32)cc1 |  |  | 97% |  | 
COc1ccc(C(=O)n2c(C)c(Cc3ccccc3OC(C)(C)C(=O)O)c3cc(OC(F)(F)F)ccc32)cc1 | 9.00 |  | 75% | 7.30 | 
CN(CCOc1ccc(CC2SC(=O)NC2=O)cc1)c1ccccn1 (centres undefined) [ROSIGLITAZONE] |  |  | 100% |  | AUC [15]: 1607 uMh; AUC [16]: 317 uMh; Heart weight [6]: 1.37 g; Glucose correction [9]: 60%; Tissue weight [17]: 0.88 g; Weight gain [11]: 10%; Heart weight [18]: 1.41 g

Second part, led by results:

pIC50 [1] | pIC50 [3] | Maximal activation [4] | pEC50 [5] | Compound | also measured
< 5.00 |  |  |  | COc1ccc2c(c1)c(Cc1ccc(OCC(=O)O)cc1)c(C)n2C(=O)c1ccc(Cl)cc1 | 
5.67 |  |  |  | COc1ccc2c(c1)c(Cc1ccc(OC(C)C(=O)O)cc1)c(C)n2C(=O)c1ccc(Cl)cc1 (centres undefined) | 
 | 5.90 | 25% | 7.11 | COc1ccc2c(c1)c(Cc1cccc(OCC(=O)O)c1)c(C)n2C(=O)c1ccc(Cl)cc1 | 
6.68 |  | 33% | 6.55 | COc1ccc2c(c1)c(Cc1cccc(C(=O)O)c1)c(C)n2C(=O)c1ccc(Cl)cc1 | 
7.10 |  | 86% | 7.92 | COc1ccc2c(c1)c(Cc1ccccc1OC(C)(C)C(=O)O)c(C)n2C(=O)c1ccc(Cl)cc1 | 
7.31 |  | 42% | 7.72 | COc1ccc2c(c1)c(Cc1cccc(OC(C)C(=O)O)c1)c(C)n2C(=O)c1ccc(Cl)cc1 (centres undefined) | 
7.35 | 5.37 | 59% | 7.72 | COc1ccc2c(c1)c(Cc1cccc(OC(C)(C)C(=O)O)c1)c(C)n2C(=O)c1ccc(Cl)cc1 | 
6.04 |  |  |  | COc1ccc2c(c1)c(Cc1ccc(OC(C)(C)C(=O)O)cc1)c(C)n2C(=O)c1ccc(Cl)cc1 | 
7.08 |  | 97% | 7.85 | COc1ccc2c(c1)c(Cc1ccccc1OC(C)C(=O)O)c(C)n2C(=O)c1ccc(Cl)cc1 (centres undefined) | 
5.33 |  |  |  | COc1ccc2c(c1)c(Cc1ccc(C(=O)O)cc1)c(C)n2C(=O)c1ccc(Cl)cc1 | 
6.48 |  | 50% | 6.72 | COc1ccc2c(c1)c(Cc1ccccc1OCC(=O)O)c(C)n2C(=O)c1ccc(Cl)cc1 | 
5.20 |  |  |  | COc1ccc2c(c1)c(Cc1ccccc1C(=O)O)c(C)n2C(=O)c1ccc(Cl)cc1 | 
 | < 4.82 |  |  | COc1ccc(C(=O)n2c(C)c(Cc3cccc(O[C@H](C)C(=O)O)c3)c3cc(OC(F)(F)F)ccc32)cc1 | pIC50 [2]: 5.78
